Key:
Assay type in all cases: functional
KM12 = assay: Growth inhibition of human KM12 cells after 48 hrs by Sulforhodamine B assay; details: KM12, 48 h
Procedure, shortened: (§1)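 Five-concentration SRB assay using 10-fold or ½-log serial dilutions from a DMSO stock. Exposure is 48 h at 37 °C in 5% CO2 after 24 h preincubation. TCA fixation is followed by SRB staining and a reading at 515 nm. Percentage growth is computed from time-zero, control and treated absorbances. GI50 is the concentration where [(Ti−Tz)/(C−Tz)]×100 = 50, read from the plot against log concentration.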

COLO 205 = assay: Growth inhibition of human COLO205 cells after 48 hrs by Sulforhodamine B assay; details: COLO 205, 48 h; procedure, shortened: as §1
HOP-62 = assay: Growth inhibition of human HOP62 cells after 48 hrs by Sulforhodamine B assay; details: HOP-62, 48 h; procedure, shortened: as §1
ACHN = assay: Growth inhibition of human ACHN cells after 48 hrs by Sulforhodamine B assay; procedure, shortened: as §1
MDA-MB-231 = assay: Growth inhibition of human MDA-MB-231 cells after 48 hrs by Sulforhodamine B assay; details: MDA-MB-231, 48 h; procedure, shortened: as §1
K562 = assay: Growth inhibition of human K562 cells after 48 hrs by Sulforhodamine B assay; details: K562, 48 h; procedure, shortened: as §1
UACC-257 = assay: Growth inhibition of human UACC257 cells after 48 hrs by Sulforhodamine B assay; details: UACC-257, 48 h
Procedure, shortened: (§2)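 Five-concentration stage in the […]-cell-line panel, using 10-fold or ½-log serial dilutions made from a DMSO stock (400-fold). Cells were preincubated 24 h at 37 °C, then drug-exposed 48 h. A time-zero plate was fixed with TCA at dosing, adherent cells were fixed with cold TCA (10% final), and protein was stained with SRB, absorbance 515 nm. GI50 was where [(Ti−Tz)/(C−Tz)]×100 = 50, from the percent growth vs log concentration plot, expressed as log10 GI50.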

MDA-MB-435 = assay: Growth inhibition of human MDA-MB-435 cells after 48 hrs by Sulforhodamine B assay; details: MDA-MB-435, 48 h; procedure, shortened: as §1
SN12C = assay: Growth inhibition of human SN12C cells after 48 hrs by Sulforhodamine B assay
Procedure, shortened: (§3)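 Cells were preincubated 24 h at 37 °C, 5% CO2, and a time-zero plate was TCA-fixed. Five concentrations were made by serial dilution from a DMSO stock (400-fold the top concentration) and incubated 48 h. Adherent cells were fixed with 10% final TCA and suspension cells with 16%. Plates were stained with 0.4% SRB and read at 515 nm. GI50 is the concentration giving 50% reduction in net protein increase versus control.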

UACC-62 = assay: Growth inhibition of human UACC62 cells after 48 hrs by Sulforhodamine B assay; details: UACC-62, 48 h; procedure, shortened: as §2
M14 = assay: Growth inhibition of human M14 cells after 48 hrs by Sulforhodamine B assay; details: M14, 48 h; procedure, shortened: as §1
LOX IMVI = assay: Growth inhibition of human LOXIMVI cells after 48 hrs by Sulforhodamine B assay; procedure, shortened: as §1
SK-MEL-28 = assay: Growth inhibition of human SK-MEL-28 cells after 48 hrs by Sulforhodamine B assay; details: SK-MEL-28, 48 h; procedure, shortened: as §3
UO-31 = assay: Growth inhibition of human UO31 cells after 48 hrs by Sulforhodamine B assay; details: UO-31, 48 h; procedure, shortened: as §2
SF-268 = assay: Growth inhibition of human SF268 cells after 48 hrs by Sulforhodamine B assay; details: SF-268, 48 h; procedure, shortened: as §3
NCI-H522 = assay: Growth inhibition of human NCI-H522 cells after 48 hrs by Sulforhodamine B assay; details: NCI-H522, 48 h; procedure, shortened: as §3

SMILES | GI50 (KM12) [µM] | GI50 (COLO 205) [µM] | GI50 (HOP-62) [µM] | GI50 (ACHN) [µM] | GI50 (MDA-MB-231) [µM] | GI50 (K562) [nM] | GI50 (UACC-257) [µM] | GI50 (MDA-MB-435) [µM] | GI50 (SN12C) [µM] | GI50 (UACC-62) [µM] | GI50 (M14) [µM] | GI50 (LOX IMVI) [µM] | GI50 (SK-MEL-28) [µM] | GI50 (UO-31) [µM] | GI50 (SF-268) [µM] | GI50 (NCI-H522) [µM]
O=c1[nH]c(-c2ccccn2)nc2sc3c(c12)CCCCCC3 | 4.07 | 5.89 | 6.31 | 5.25 | 8.71 | 1000 | > 100 | > 100 | 6.31 | 5.5 | 4.07 | 1.1 | 6.03 | 5.89 | 8.71 | > 100
CN1CCN(c2nc(-c3ccncc3)nc3sc4c(c23)CCCCCC4)CC1 | 13.5 | 4.9 | 6.46 | 7.94 | 4.27 | 3550 | 10.7 | 11.7 | 5.62 | 11 | 5.37 | 8.32 | 12.6 | 1.58 | 5.37 | 12

Reference: ChEMBL document CHEMBL2375304, “Synthesis and anticancer activity of novel 2-pyridyl hexahyrocyclooctathieno[2,3-d]pyrimidine derivatives” (2013)
